Where a name gives a salt, the structure may show the parent alone.
Assays:
hOAT3 = biological target: T1, hOAT3 (Homo sapiens, UniProt Q8TCC7); assay: Cellular uptake and kinetics in S2-hOAT3 vs Mock cells; assay type: in vitro ADME
T1 sequence (Q8TCC7 1-542): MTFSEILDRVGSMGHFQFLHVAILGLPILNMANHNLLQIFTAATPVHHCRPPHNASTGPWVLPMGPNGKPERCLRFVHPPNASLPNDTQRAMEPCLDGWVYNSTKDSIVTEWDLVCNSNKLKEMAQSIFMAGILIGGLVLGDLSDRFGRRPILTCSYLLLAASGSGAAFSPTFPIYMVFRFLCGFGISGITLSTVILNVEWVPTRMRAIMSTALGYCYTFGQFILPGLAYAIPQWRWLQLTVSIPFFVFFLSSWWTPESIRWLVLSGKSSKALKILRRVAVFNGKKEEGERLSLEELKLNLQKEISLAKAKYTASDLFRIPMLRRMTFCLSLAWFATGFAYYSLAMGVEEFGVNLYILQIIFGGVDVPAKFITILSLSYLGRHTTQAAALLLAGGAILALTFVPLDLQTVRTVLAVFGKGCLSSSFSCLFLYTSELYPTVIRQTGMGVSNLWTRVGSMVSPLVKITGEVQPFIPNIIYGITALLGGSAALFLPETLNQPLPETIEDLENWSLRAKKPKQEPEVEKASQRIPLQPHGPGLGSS

hOATP1B1 = biological target: T2, hOATP1B1 (Homo sapiens, UniProt Q9Y6L6); assay: Cellular uptake and kinetics in HEK293-hOATP1B1 vs Mock cells; assay type: in vitro ADME
T2 sequence (Q9Y6L6 1-691): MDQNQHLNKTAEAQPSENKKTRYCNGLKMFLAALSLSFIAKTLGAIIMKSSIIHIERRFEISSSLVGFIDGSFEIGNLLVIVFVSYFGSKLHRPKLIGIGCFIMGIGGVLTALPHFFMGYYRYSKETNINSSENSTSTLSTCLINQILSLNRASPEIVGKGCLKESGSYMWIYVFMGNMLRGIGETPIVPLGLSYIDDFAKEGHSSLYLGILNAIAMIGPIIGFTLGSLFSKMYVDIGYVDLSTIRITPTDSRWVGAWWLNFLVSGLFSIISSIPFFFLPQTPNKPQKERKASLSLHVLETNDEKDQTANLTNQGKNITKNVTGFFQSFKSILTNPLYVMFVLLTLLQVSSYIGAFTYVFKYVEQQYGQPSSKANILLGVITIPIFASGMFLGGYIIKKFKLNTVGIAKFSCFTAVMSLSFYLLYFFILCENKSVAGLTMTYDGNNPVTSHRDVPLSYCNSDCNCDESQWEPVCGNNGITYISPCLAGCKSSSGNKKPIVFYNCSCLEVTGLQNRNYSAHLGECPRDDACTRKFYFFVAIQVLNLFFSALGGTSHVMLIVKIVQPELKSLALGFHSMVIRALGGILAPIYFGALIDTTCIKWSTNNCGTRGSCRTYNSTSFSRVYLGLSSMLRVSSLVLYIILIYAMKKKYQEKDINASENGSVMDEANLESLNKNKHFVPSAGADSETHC

hOATP1B3 = biological target: T3, hOATP1B3 (Homo sapiens, UniProt Q9NPD5); assay: Cellular uptake and kinetics in HEK293-hOATP1B3 vs Mock cells; assay type: in vitro ADME
T3 sequence (Q9NPD5 1-702): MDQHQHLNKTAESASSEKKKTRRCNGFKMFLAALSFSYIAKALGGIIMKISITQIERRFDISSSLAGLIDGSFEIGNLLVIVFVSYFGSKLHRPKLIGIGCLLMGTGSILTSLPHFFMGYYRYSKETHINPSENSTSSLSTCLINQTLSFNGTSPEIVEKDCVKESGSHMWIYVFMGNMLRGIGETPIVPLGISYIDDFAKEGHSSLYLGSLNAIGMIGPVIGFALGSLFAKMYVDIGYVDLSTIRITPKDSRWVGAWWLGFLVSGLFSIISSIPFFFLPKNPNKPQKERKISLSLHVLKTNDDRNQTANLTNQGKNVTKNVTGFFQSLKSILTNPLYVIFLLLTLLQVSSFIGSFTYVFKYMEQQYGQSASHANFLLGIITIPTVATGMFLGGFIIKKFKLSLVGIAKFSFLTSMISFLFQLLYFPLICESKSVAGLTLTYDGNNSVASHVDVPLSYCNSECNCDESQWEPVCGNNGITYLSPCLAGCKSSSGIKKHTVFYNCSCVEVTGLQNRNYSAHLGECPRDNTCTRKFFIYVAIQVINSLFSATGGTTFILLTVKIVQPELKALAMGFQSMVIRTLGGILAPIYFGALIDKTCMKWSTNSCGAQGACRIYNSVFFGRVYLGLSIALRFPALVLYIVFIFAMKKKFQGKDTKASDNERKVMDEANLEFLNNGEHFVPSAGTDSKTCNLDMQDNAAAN
How it was run: (§1)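 Transfected cells and matching Mock cells were seeded at 2 × 10⁵ cells/mL and grown 2 days. After a DPBS (pH 7.4) wash and 10 min preincubation at 37 °C, cells took up 100 μmol/L test compound for 2–5 min at 37 °C. Uptake was stopped with three ice-cold DPBS washes, followed by methanol extraction and HPLC–MS. Values were normalised to BCA protein and compared with Mock.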

hOATP2B1 = biological target: T4, hOATP2B1 (Homo sapiens, UniProt O94956); assay: Cellular uptake in HEK293-hOATP2B1 vs Mock cells; assay type: in vitro ADME
T4 sequence (O94956 1-709): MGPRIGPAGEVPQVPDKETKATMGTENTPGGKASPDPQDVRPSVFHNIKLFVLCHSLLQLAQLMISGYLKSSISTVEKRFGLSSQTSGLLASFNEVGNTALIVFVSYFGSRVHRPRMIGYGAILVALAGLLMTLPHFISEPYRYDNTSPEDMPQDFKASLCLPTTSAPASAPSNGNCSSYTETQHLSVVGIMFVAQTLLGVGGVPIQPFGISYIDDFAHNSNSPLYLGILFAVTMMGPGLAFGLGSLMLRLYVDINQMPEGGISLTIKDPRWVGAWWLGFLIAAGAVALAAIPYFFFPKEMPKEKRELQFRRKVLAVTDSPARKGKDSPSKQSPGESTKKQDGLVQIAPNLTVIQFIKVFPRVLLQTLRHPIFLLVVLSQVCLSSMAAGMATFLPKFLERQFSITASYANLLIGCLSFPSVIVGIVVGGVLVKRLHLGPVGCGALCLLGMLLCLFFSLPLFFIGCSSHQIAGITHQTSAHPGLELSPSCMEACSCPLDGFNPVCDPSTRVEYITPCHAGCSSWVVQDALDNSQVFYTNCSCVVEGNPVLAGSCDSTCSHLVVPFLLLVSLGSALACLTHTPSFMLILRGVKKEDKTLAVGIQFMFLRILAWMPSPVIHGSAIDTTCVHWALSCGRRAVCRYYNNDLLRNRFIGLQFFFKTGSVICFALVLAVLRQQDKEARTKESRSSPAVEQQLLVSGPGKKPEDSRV

mice liver slices = assay: In vitro uptake of TDE in mice liver slices; assay type: in vitro ADME, Kunming mice; conditions: TDE 10 μmol/L
How it was run: (§2)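 Kunming mice (20–25 g, fasted 12 h) were anaesthetised with urethane, and kidney or liver was decapsulated into ice-cold oxygenated buffer at pH 7.5. Slices of about 30 mg were preincubated 5 min under carbogen at 4 or 37 °C. They were then incubated with 10 μmol/L test compound for 5, 10 or 30 min, with or without reference OAT1/OAT3 or OATP inhibitors or co-ingredients. Slices were then washed, blotted, weighed and homogenised, then extracted with methanol and an internal standard for HPLC–MS.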

hOAT1 = biological target: T5, hOAT1 (Homo sapiens, UniProt Q4U2R8); assay: Cellular uptake in MDCK-hOAT1 vs Mock cells; assay type: in vitro ADME; conditions: 100 μmol/L, substrate if >2-fold of wild type
T5 sequence (Q4U2R8 1-563): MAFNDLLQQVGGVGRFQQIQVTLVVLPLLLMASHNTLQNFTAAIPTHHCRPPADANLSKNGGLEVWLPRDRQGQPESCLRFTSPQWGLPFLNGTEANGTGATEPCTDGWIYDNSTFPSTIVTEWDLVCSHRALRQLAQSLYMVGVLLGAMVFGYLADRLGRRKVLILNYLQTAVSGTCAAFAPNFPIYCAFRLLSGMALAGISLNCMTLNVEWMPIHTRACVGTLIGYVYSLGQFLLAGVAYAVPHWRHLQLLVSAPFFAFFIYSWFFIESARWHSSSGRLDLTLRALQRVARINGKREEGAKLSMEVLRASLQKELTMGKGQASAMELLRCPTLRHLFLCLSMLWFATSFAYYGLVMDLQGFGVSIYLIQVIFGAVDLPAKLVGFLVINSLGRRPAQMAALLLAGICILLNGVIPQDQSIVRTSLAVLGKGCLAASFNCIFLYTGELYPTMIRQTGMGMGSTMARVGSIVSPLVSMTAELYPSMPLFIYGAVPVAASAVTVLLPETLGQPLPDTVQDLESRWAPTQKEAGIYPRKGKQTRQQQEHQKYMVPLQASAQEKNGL
How it was run: as §1

mice kidney slices = assay: In vitro uptake of TDE in mice kidney slices; assay type: in vitro ADME, Kunming mice; conditions: TDE 10 μmol/L
How it was run: as §2

[1] = substrate: COc1cc2c(cc1OC)[C@@H]1Cc3ccc(OC)c(OC)c3CN1CC2; assay: Cellular uptake and kinetics in S2-hOAT3 vs Mock cells; assay type: in vitro ADME, human; conditions: other: hOAT3, TDE 0.03-10 μmol/L, 2 min, 37 °C, Eadie-Hofstee, pH 7.4
[2] = 100 μmol/L, substrate if >2-fold of wild type

CC12CCC3c4ccc(OS(=O)(=O)O)cc4CCC3C1CCC2=O (stereo not drawn) [3H-ES, 3H-estrone sulfate, reference compound]
accumulation of model substrate, fold higher than in Mock cells (hOAT3; 50 nmol/L 3H-ES, 2 min, S2-hOAT3 vs Mock): 5.6 fold | Uptake rate, Control (hOAT3; S2-hOAT3, 50 nmol/L 3H-ES, 2 min): 0.62 ± 0.015∗∗ pmol/mg protein/min | Uptake rate, Control + inhibitor (hOAT3; S2-hOAT3, 50 nmol/L 3H-ES, 2 min, inhibitor not named): 0.29 ± 0.17 pmol/mg protein/min | accumulation of model substrate, fold higher than in Mock cells (hOATP1B1; 50 nmol/L 3H-ES, 2 min, HEK293-hOATP1B1 vs Mock): 10.3 fold | Uptake rate, Control (hOATP1B1; HEK293-hOATP1B1, 50 nmol/L 3H-ES, 2 min): 1.13 ± 0.11∗∗ pmol/mg protein/min | Uptake rate, Control + inhibitor (hOATP1B1; HEK293-hOATP1B1, 50 nmol/L 3H-ES, 2 min, inhibitor not named): 0.35 ± 0.14 pmol/mg protein/min | accumulation of model substrate, fold higher than in Mock cells (hOATP1B3; 50 nmol/L 3H-ES, 2 min, HEK293-hOATP1B3 vs Mock): 4.7 fold | Uptake rate, Control (hOATP1B3; HEK293-hOATP1B3, 50 nmol/L 3H-ES, 2 min): 0.52 ± 0.017∗∗ pmol/mg protein/min | Uptake rate, Control + inhibitor (hOATP1B3; HEK293-hOATP1B3, 50 nmol/L 3H-ES, 2 min, inhibitor not named): 0.24 ± 0.13 pmol/mg protein/min | accumulation of model substrate, fold higher than in Mock cells (hOATP2B1; 50 nmol/L 3H-ES, 2 min, HEK293-hOATP2B1 vs Mock): 4.2 fold | Uptake rate, Control (hOATP2B1; HEK293-hOATP2B1, 50 nmol/L 3H-ES, 2 min): 0.46 ± 0.011∗∗ pmol/mg protein/min | Uptake rate, Control + inhibitor (hOATP2B1; HEK293-hOATP2B1, 50 nmol/L 3H-ES, 2 min, inhibitor not named): 0.19 ± 0.034 pmol/mg protein/min

CO[C@H]1/C=C/O[C@@]2(C)Oc3c(C)c(O)c4c(O)c(c(/C=N/N5CCN(C)CC5)c(O)c4c3C2=O)NC(=O)/C(C)=C\C=C\[C@H](C)[C@H](O)[C@@H](C)[C@@H](O)[C@@H](C)[C@H](OC(C)=O)[C@@H]1C [Rifampicin, rifampicin, reference compound]
effect on the uptake of TDE in liver slices (mice liver slices; mice liver slices): could inhibit

COc1cc2c(cc1OC)[C@@H]1Cc3ccc(OC)c(OC)c3CN1CC2 [TDE, tetrahydropalmatine]
accumulation in MDCK-hOAT1, fold higher than in MDCK-Mock (hOAT1): about 1.25 fold | accumulation in S2-hOAT3, fold higher than wild type (S2-Mock) (hOAT3; [2]): about 2.25 fold | accumulation in hOATP1B1-overexpressed cell lines compared to wild type (hOATP1B1; 100 μmol/L): could largely accumulate | accumulation in HEK293-hOATP1B3 vs HEK293 wild type (hOATP1B3; [2]): 3.31 fold | Vmax (hOATP1B3; hOATP1B3, TDE 0.03-10 μmol/L, 2 min, 37 °C, Eadie-Hofstee): 512.09 pmol/mg protein/min | Km at 2 min (hOATP1B3; human, pH 7.4): 6.72 µM | accumulation in HEK293-hOATP2B1 vs HEK293 wild type (hOATP2B1; [2]): less than 2 fold | accumulation of TDE at 37 °C, fold greater than at 4 °C (mice liver slices; liver slices, 30 min): approximately 2.3 fold

CCCN(CCC)S(=O)(=O)c1ccc(C(=O)O)cc1 [probenecid, reference compound]
effect on the uptake of TDE in kidney slices (mice kidney slices): could inhibit

B1: hOAT3 (Homo sapiens) (protein)
chain: MTFSEILDRVGSMGHFQFLHVAILGLPILNMANHNLLQIFTAATPVHHCRPPHNASTGPWVLPMGPNGKPERCLRFVHPPNASLPNDTQRAMEPCLDGWVYNSTKDSIVTEWDLVCNSNKLKEMAQSIFMAGILIGGLVLGDLSDRFGRRPILTCSYLLLAASGSGAAFSPTFPIYMVFRFLCGFGISGITLSTVILNVEWVPTRMRAIMSTALGYCYTFGQFILPGLAYAIPQWRWLQLTVSIPFFVFFLSSWWTPESIRWLVLSGKSSKALKILRRVAVFNGKKEEGERLSLEELKLNLQKEISLAKAKYTASDLFRIPMLRRMTFCLSLAWFATGFAYYSLAMGVEEFGVNLYILQIIFGGVDVPAKFITILSLSYLGRHTTQAAALLLAGGAILALTFVPLDLQTVRTVLAVFGKGCLSSSFSCLFLYTSELYPTVIRQTGMGVSNLWTRVGSMVSPLVKITGEVQPFIPNIIYGITALLGGSAALFLPETLNQPLPETIEDLENWSLRAKKPKQEPEVEKASQRIPLQPHGPGLGSS
Km [1]: 1.44 µM | Vmax [1]: 188.45 pmol/mg protein/min
